Experimental data collected from several papers.
Compare with care: the assays were run in different laboratories.
Target: Calcium/calmodulin-dependent protein kinase kinase 2 (CAMKK2, Homo sapiens, UniProt Q96RR4)

Nc1nc(NC2CCCCC2)sc1C(=O)c1ccccc1
remaining activity (enzyme activity; inhibitor; 10 µM): 63%

CCN1CCC2(CC1)NC(=O)c1c(c3ccc(Cl)c(Cl)c3n1C)C2C#N (racemic)
ΔTm (thermal stability; DSF; 10 µM): 0.5 °C

O=C1Nc2ccc(Cl)cc2C1=Cc1cc(Cl)c(O)c(Cl)c1
remaining signal (cell-free assay; 0.5 µM): 51.5%

O=C(O)c1cc(-c2ccc(C3CCNCC3)cc2)c2ccc(-c3ccc(C(F)(F)F)cc3)cc2c1
remaining binding (cell-free assay; competition with immobilised ligand; 1 µM): 100%

CNC(=O)c1cc(Oc2ccc(NC(=O)Nc3ccc(Cl)c(C(F)(F)F)c3)cc2)ccn1
remaining signal (cell-free assay; 0.5 µM): 103%

Cc1ccc(NC(=O)c2ccc(C)c(C(F)(F)F)c2)cc1C#Cc1nn(C2CCC(O)CC2)c2ncnc(N)c12 (centres unmarked)
remaining signal (cell-free assay; 10 µM): 55%

Cn1c2c(c3ccc(Cl)c(Cl)c31)C(C#N)C1(CCCC1)NC2=O (centres unmarked)
ΔTm (thermal stability; DSF; 10 µM): 0.3 °C

CN(C)c1nccc(-c2cnc3ncccn23)n1
remaining binding (binding; 1 µM): 100%

Cc1cnc(NC2CCOCC2)nc1-n1cnc(C(=O)NC(CN)c2cc(F)cc(Cl)c2)c1 (centres unmarked)
remaining activity (enzyme activity; inhibitor; radiometric; 1 µM): 81%

Cc1ccc(C(=O)NCc2ccsc2)cc1C#Cc1cn(C(C)C)c2ncnc(N)c12
activity vs control (enzyme activity; inhibitor; 1 µM): 110%

COc1ccc2c(c1)O[C@H](c1ccc(OC)c(OC)c1)C[C@@H]2NC(=O)C1(c2ccc3c(c2)OC(F)(F)O3)CC1
remaining binding (cell-free assay; competition with immobilised ligand; 1 µM): 100%

O=C(CSc1nc2nccnc2c(=O)n1CCc1ccccc1)Nc1nccs1
inhibition (enzyme activity; inhibitor; 10 µM): 5%

FC(F)c1nc2ccccc2n1-c1nc(N2CCOCC2)nc(N2CCOCC2)n1
remaining activity (enzyme activity; inhibitor; 10 µM): 87%

Cc1noc([C@H]2C[C@@H](c3ccc(C(F)(F)F)cc3)CN(C(=O)N3CCS(=O)(=O)C3)C2)n1
remaining binding (cell-free assay; competition with immobilised ligand; 1 µM): 100%

COc1cc(Nc2cnc(C#N)c(O[C@H](C)CN(C)C)n2)ncc1-c1cnn(C)c1
remaining activity (enzyme activity; inhibitor; radiometric; 10 µM): 71%

c1ccc(CNc2nc(N3CCOc4ccccc43)nc3c2CCCC3)cc1
inhibition (target engagement in cells; inhibitor; chemoproteomics; 20 mM): 0.1%

CC(C)(C)C(=O)c1sc(NC2CCCCC2)nc1N
remaining activity (enzyme activity; inhibitor; 10 µM): 83%

CS(=O)(=O)c1cc(C2(NC(=O)c3cncc4c3cnn4-c3ccc(F)cc3)CC2)ccn1
remaining binding (cell-free assay; competition with immobilised ligand; 1 µM): 75%

CC(C)(C)c1nc(-c2cccc(NS(=O)(=O)c3c(F)cccc3F)c2F)c(-c2ccnc(N)n2)s1
remaining activity (enzyme activity; inhibitor; radiometric; 1 µM): 113%

Nc1ncnc2occ(-c3ccc(NC(=O)Nc4cc(C(F)(F)F)ccc4F)cc3)c12
remaining signal (cell-free assay; inhibitor; 20 µM): 24%

CCOCCn1cc(C(=O)Nc2ccc(-n3nc(-c4cccnc4)cc3C(F)(F)F)cn2)ccc1=O
remaining binding (cell-free assay; competition with immobilised ligand; 1 µM): 100%

CN1CCC2(CC1)NC(=O)c1c(c3ccc(Cl)c(Cl)c3n1C)C2C#N (racemic)
ΔTm (thermal stability; DSF; 10 µM): 1 °C

COc1cc(-c2cn(C3CCc4ccccc4N(CC(F)(F)F)C3=O)nn2)ccc1-n1ccc(C)n1 (centres unmarked)
remaining binding (cell-free assay; competition with immobilised ligand; 1 µM): 100%

Oc1cccc(-c2nc(N3CCOCC3)c3oc4ncccc4c3n2)c1
remaining activity (enzyme activity; inhibitor; 10 µM): 114%

FC(F)(F)Oc1cccc(-c2cnc3ccc(-c4ccncc4)nn23)c1
activity vs control (enzyme activity; inhibitor; radiometric; 1 µM): 59%

CCc1ccccc1C(=O)Nc1n[nH]c2c(C)c(F)c(C3C(C#N)=C(C)N(C)C(C)=C3C#N)cc12
remaining binding (cell-free assay; competition with immobilised ligand; 1 µM): 95%

O=C1NC(=O)c2cc(Nc3ccc(F)cc3)c(Nc3ccc(F)cc3)cc21
remaining signal (cell-free assay; 0.5 µM): 88.3%

CN1CCN(c2cnc3c(C4CCN(C(=O)c5ccc(OC(F)(F)F)cc5N)CC4)ncnc3c2)CC1
remaining binding (cell-free assay; competition with immobilised ligand; 1 µM): 100%

O=C(Nc1cnn(-c2csc(C(=O)NC3COC3)c2)c1)Nc1c(F)cccc1Cl
remaining activity (enzyme activity; inhibitor; 5 µM): 81%
